Only some compounds are listed: those with a hit (about 3.7% of all), similar ones and a draw of the others.
SR-BI HDL uptake – mouse SR-BI HDL lipid transfer inhibition. Q61009. ldlA[mSR-BI] CHO cells, DiI-HDL uptake fluorescence, 3 h. inhibition, % at 12.5 µM. 320,000 tested, 0.96% active;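 active = mean replicate inhibition of at least 70% and a set share of replicates each scoring 70 or more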;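 note: 0% = median of neutral control wells and 100% = median of positive control wells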
GASC-1 inh – blocks human GASC-1 demethylase activity; Q9H3R0; GST-JMJD2C(1-420) H3K9me3 demethylation, DELFIA europium; inhibition, % at 2.35 µM; 330,000 tested, 0.069% active; AID 2099;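 active = more than half of a compound's replicate wells show inhibition beyond 50%, single wells judged on their own value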;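 note: signal counts dimethyl H3K9 product captured on neutravidin plate; 0% = median of DMSO wells and 100% = 0.3 times that DMSO median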
Target sequence (Q9H3R0 1-420 limits assumed): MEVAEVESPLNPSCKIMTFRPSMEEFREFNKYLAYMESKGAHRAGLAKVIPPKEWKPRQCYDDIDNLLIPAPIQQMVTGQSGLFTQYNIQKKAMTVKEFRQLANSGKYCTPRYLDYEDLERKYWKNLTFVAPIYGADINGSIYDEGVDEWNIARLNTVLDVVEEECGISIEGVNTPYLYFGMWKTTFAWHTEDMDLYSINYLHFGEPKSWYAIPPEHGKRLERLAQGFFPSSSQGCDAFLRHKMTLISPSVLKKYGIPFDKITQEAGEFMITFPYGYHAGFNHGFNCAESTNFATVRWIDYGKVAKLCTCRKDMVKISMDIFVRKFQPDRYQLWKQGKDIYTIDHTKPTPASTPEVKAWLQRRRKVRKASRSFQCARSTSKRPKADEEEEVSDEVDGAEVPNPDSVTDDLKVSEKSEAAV
SR-BI uptake up – SR-BI HDL lipid transfer activation | activation, % at 12.5 µM | CHO ldlA[mSR-BI] cells, DiI-HDL uptake fluorescence, 3 h; 100 = double the neutral-control signal | 320,000 tested, 0.096% active | AID 504775;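 active = mean replicate activation of at least 60% and every replicate at or above 60%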;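 note: 0% = median plate neutral-control signal and 100% = twice that signal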
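Assay system: LDL receptor-deficient CHO ldlA cells overexpressing murine SR-BI / Medium: BSA-supplemented, HEPES-buffered Ham's F12, pH 7.4 / Probe or stimulus: DiI-labelled HDL at 10 µg/mL final / Timing: compound with DiI-HDL co-incubation, 3 h at 37 °C / Technique: bottom-read cell fluorescence after medium removal, ex 550/em 595 nm / Measure: HDL uptake via cellular fluorescence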
FXN GAA850 act – activators of GAA850 frataxin (FXN) promoter; activation, % at 6 µM; 360,000 tested, 0.56% active; HEK293 lucGAA850 FXN promoter luciferase reporter, 24 h; percent of 10 µM SAHA response;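 active = activation above the average of all compounds screened plus 3 SD, cutoff fixed separately per campaign, cut at about 7.5% in these data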;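 note: 0% = DMSO wells and 100% = 10 µM SAHA wells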
AHR activator – human AHR activation; P35869; AHR-responsive luciferase reporter cells, luminescence; activation, % at 5 µM; 320,000 tested, 2.5% active; in the data active = activation above about 47%;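 note: 0% = vehicle wells and 100% = reference agonist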
* = called active by the depositor; . = no result shown.

SMILES | SR-BI HDL uptake | GASC-1 inh | SR-BI uptake up | FXN GAA850 act | AHR activator
O=C(Nc1ccc(N2CCOCC2)cc1)c1cc2c(s1)CCCCC2 | 88* | -6 | -88 | 2 | -2
CCOc1ccc(CNc2ccc3c(c2)ncn3C)cc1 | -41 | 15 | 41 | 1 | 29
CCn1cc(C(=O)NP(=O)(Nc2ccc(C)cc2)Nc2ccc(C)cc2)c2ccccc21 | -165 | -3 | 165* | 1 | 3
CCC1C(=O)N(C)CCc2ccccc21 (stereo not drawn) | -11 | 3 | 11 | 5 | -2
COc1ccc(Cl)cc1NC(=O)c1cc(-c2ccccc2O)n[nH]1 | 90* | -3 | -90 | 4 | 21
COc1ccc(NS(=O)(=O)c2cccc(C(=O)NNC(=O)c3ccccc3O)c2)cc1 | 72* | 5 | -72 | 2 | 11
CC1=CC2=C(C=O)C(=O)C(C)(O)C(O)C2=CO1 (stereo not drawn) | . | . | . | 1 | .
C/C(=N\NC(=O)C(=O)N/N=C(\C)c1cccc(O)c1)c1cccc(O)c1 | -12 | -10 | 12 | 0 | 9
O=C(NCc1n[nH]c(=S)n1-c1cccc(Cl)c1)c1ccc(S(=O)(=O)N2CCCCC2)cc1 | . | 84* | . | -1 | 1
COc1ccc2c(c1)-c1nc(NC(=O)c3cccs3)sc1CC2 | 79* | -4 | -79 | 2 | 23
O=C(N=C1SC2CS(=O)(=O)CC2N1c1cccc(Cl)c1Cl)C1CC1 (stereo not drawn) | -1 | 6 | 1 | 0 | 1
O=C(c1ccc(S(=O)(=O)NCc2ccco2)cc1)N1CCCC(C(F)(F)F)C1 (stereo not drawn) | 29 | 0 | -29 | 1 | 2
COc1ccccc1NC(=O)c1sc2nc(N3CCOCC3)c3c(c2c1N)CCCC3 | 84* | 4 | . | 0 | -6
CN1C(=O)/C(=C\c2cc(N=Nc3ccccc3)ccc2O)SC1=S | . | 11 | . | -1 | 12
CSc1ccc(N=Nc2c(C)[nH]n(C)c2=O)cc1 | 4 | -8 | -4 | 3 | 75*
O=C1CS/C(=N/N=C/c2cccs2)N1Cc1ccc(F)cc1 | . | 13 | . | 1 | 3
C=CCn1c(O)c(N=NC(=S)Nc2cccc(OC)c2)c2ccccc21 | 14 | -16 | -14 | -1 | 61*
CCN(CC)C(=O)c1[nH]cnc1C(=O)Nc1cccc(Cl)c1 | -1 | 0 | 1 | -1 | 67*
COc1ccc(OC)c(Nc2nc(-c3sc(NC(=O)C(C)(C)C)nc3C)cs2)c1 | 81* | 7 | -81 | 1 | 61*
CCn1c2ccccc2c2cc(NC(=O)CCCN3C(=O)CCC3=O)ccc21 | 31 | -2 | -31 | 0 | 67*
COc1ccccc1NS(=O)(=O)c1ccc(N/N=C/c2c(C)nn(-c3ccccc3)c2N2CCCC2)c([N+](=O)[O-])c1 | 90* | -5 | -90 | 4 | -1
N/C(=N\OC(=O)c1cccc(Cl)c1)c1ccncc1 | 1 | 16 | -1 | 3 | 42
CCc1nc(Nc2ccc(OC)c(OC)c2)c2nnn(Cc3ccccc3Cl)c2n1 | 53 | -5 | -53 | -4 | 22
COc1ccc(CNc2nc3ccccc3s2)cc1OC | 0 | 2 | 0 | 1 | 42
Cn1c(=S)n(/N=C/c2cccs2)c2ccccc21 | -262 | 0 | 262* | 0 | 33
SMILES | SR-BI HDL uptake | GASC-1 inh | SR-BI uptake up | FXN GAA850 act | AHR activator
C#CCNC(=O)C1=C[C@@H](C2CCCCC2)C[C@@H](OCc2ccc(CO)cc2)O1 | -3 | -4 | 3 | 1 | 48*
CN1CCCC1CCNc1ccc2c(=O)c3ccccc3oc2c1 (stereo not drawn) | -2 | -7 | 2 | 6 | 12
O=[N+]([O-])c1ccccc1CCc1cnc(Cl)s1 | 84* | -8 | -84 | 0 | 1
COc1cccc(NC(=O)C(=O)c2cn(CC(=O)N3CCCC3)c3ccccc23)c1 | 75* | 1 | -75 | 2 | 11
O=[N+]([O-])c1ccc2nc(-c3ccc(Cl)cc3)n(OCc3ccccc3)c2c1 | 81* | 21 | -81 | 4 | 4
COc1ccc(OC)c(CCNC(=O)C(=O)Nc2ccc3nc4n(c(=O)c3c2)CCCCC4)c1 | 77* | 0 | -77 | 5 | 8
O=C(NCCCN1CCOCC1)c1cccs1 | -34 | -10 | 34 | 1 | 3
COc1cccc(-n2cc3c(=O)n(C)c(=O)n(C)c3c2)c1 | 3 | -8 | -3 | 5 | 59*
CCOC(=O)c1cc(-c2ccccc2)sc1N | -5 | -9 | 5 | 5 | 0
Oc1ccccc1C=NNC(=S)Nc1ccc(F)cc1 | 101* | . | -101 | -5 | .
c1ccc(CNc2nc(-c3cccnc3)nc3ccccc23)cc1 | 2 | -4 | -2 | 2 | .
COc1ccc2[nH]c(C(=O)N/N=C/c3ccc(O)cc3O)cc2c1 | 99* | -4 | -99 | -10 | .
CCc1ccc(/C=C2/C(=O)N(C)C(=S)N2CC(=O)OC)s1 | 11 | -15 | -11 | 0 | 0
COc1ccc(C(=O)NC2CCCc3ccccc32)cc1S(=O)(=O)N1CCOCC1 (stereo not drawn) | 26 | 3 | -26 | -1 | 2
c1ccc(NC2=NCCN2CCCC2CCCC2)cc1 | -42 | -8 | 42 | -1 | 5
COc1ccc(C(=O)/C=C/c2ccccc2)c(O)c1 | -7 | 3 | 7 | 3 | 9
Cc1oc2cc(O)ccc2c(=O)c1Oc1ccccc1Br | 12 | -4 | -9 | 1 | 59*
COc1ccc2cc3cc(C(=O)NCc4cccnc4)oc3nc2c1 | -3 | 1 | 3 | 1 | -2
Cc1cc(/C=N\NC(=O)COc2cccc3cccnc23)c(C)n1-c1ccc(Br)cc1 | 21 | 3 | -21 | 1 | 42
COc1ccccc1NC(=O)CSc1nccn1Cc1ccccc1 | 10 | -2 | -10 | 0 | -1
C/C(=N\Nc1ncc(Br)cn1)c1cccc([N+](=O)[O-])c1 | -12 | 5 | 12 | 4 | -6
CC(C)c1ccccc1NC(=O)Nc1ccc2c(c1)OCO2 | -4 | 12 | 4 | 0 | 56*
Cn1cnc2cc(NCc3ccc(Cl)cc3)ccc21 | -21 | 12 | 21 | 5 | 56*
Nc1nc(-c2ccccc2)c(N=Nc2cccc3ccccc23)s1 | 134* | -5 | -134 | 3 | 70*
CC(C)n1cc(/C=C2/NC(=O)N(c3cccc(Cl)c3)C2=O)c2ccccc21 | 66 | 7 | -66 | -6 | 63*
COc1ccc(CCNC(=S)NC(=O)c2ccccc2)cc1C | . | 1 | . | 0 | 3
